# Screening data as filed in PubChem.
# PHOSPHO1 block: PubChem AID 1565. Phosphoethanolamine/phosphocholine phosphatase (Homo sapiens), Q8TCT1. recombinant PHOSPHO1, absorbance phosphatase assay. inhibition, % at 13.3 µM. hit rate 1.1% among 290,000; in the data active means inhibition above about 60%
# KCNK3 inh: human KCNK3 channel inhibitors, primary screen, CHO cells, FluxOR thallium flux, B-score; B-score at 10 µM; Potassium channel subfamily K member 3 (Homo sapiens), O14649; FluxOR fluorescence; stronger effect = lower value; hit rate 0.84% among 340,000;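 active means B-score under library mean minus 4 SD, starting fluorescence ratio at most library mean plus 5 SD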;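 further: more negative B-score means stronger inhibition of thallium flux through KCNK3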
# KCNK9 block: KCNK9 potassium channel inhibitors, primary screen, HEK293 cells, thallium flux; FluxOR thallium flux fluorescence; stronger effect = lower value; B-score at 10 µM; hit rate 1.2% among 310,000;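 active means ratio B-score over 3 SD below the library mean, with starting fluorescence within 5 SD of its mean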;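 further: negative B-score means less thallium flux so channel inhibition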
# hERG rescue: hERG rescue from dofetilide block, primary screen, cell-based, CHO-hERG, FluxOR thallium flux, dofetilide IC70; AID 1511, 2009; Voltage-gated inwardly rectifying potassium channel KCNH2 (Homo sapiens), Q12809; hit rate 0.51% among 310,000; dofetilide IC70 present; activation (rescue from dofetilide block), less the hit threshold, % at 10 µM;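 active means activation above the mean of controls blocked by dofetilide plus 5 SD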;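 further: thallium influx through hERG after potassium depolarization seen as dye fluorescence rise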
# Target sequence (Q12809 whole entry, looked up): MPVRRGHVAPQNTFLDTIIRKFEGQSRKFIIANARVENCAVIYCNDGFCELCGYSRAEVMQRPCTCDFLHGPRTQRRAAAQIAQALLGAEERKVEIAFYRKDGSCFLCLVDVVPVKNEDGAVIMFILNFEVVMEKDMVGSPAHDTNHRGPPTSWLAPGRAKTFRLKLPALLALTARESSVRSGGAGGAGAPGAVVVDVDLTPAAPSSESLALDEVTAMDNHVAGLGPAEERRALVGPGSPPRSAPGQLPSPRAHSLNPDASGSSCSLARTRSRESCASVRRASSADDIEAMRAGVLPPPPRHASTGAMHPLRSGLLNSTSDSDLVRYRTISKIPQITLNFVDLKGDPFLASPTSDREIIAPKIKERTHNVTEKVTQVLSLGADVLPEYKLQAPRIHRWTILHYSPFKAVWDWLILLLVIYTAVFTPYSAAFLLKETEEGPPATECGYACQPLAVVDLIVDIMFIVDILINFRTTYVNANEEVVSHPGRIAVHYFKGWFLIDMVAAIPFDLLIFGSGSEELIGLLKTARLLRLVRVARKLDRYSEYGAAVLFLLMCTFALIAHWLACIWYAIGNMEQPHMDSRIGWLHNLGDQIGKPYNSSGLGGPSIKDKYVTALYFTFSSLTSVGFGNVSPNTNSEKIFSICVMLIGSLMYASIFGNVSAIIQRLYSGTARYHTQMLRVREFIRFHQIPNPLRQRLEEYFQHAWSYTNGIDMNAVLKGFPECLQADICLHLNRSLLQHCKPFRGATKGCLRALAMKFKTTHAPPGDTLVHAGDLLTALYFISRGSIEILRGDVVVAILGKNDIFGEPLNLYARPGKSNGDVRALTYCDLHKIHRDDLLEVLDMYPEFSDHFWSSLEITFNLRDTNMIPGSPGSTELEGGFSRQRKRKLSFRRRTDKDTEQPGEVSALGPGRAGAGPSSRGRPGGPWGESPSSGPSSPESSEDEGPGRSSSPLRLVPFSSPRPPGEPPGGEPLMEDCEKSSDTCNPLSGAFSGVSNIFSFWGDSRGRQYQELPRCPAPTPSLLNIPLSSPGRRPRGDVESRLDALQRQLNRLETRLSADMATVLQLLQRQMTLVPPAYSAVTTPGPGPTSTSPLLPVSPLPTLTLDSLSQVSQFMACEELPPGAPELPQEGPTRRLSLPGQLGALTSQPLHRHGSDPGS
# KCNQ1 inh: inhibitors of human KCNQ1 channel, primary screen, cell-based, thallium flux, high-throughput | hit rate 1.3% among 310,000 | Potassium voltage-gated channel subfamily KQT member 1 (Homo sapiens), P51787 | CHO-K1 KCNQ1, FluxOR thallium flux fluorescence; stronger effect = higher value | B-score at 10 µM | AID 2642, 2010;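 active means compounds whose thallium flux B-score, printed positive for inhibition, exceeds three library SD while starting fluorescence stays within three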;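 further: channel opened by potassium depolarization with thallium stimulus after 20 min compound exposure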
# KCNQ1 pot: potentiators or activators of KCNQ1 channel, primary screen, cell-based, thallium flux, high-throughput. B-score at 10 µM. Potassium voltage-gated channel subfamily KQT member 1 (Homo sapiens), P51787. CHO-K1 KCNQ1, thallium flux FluxOR fluorescence; stronger effect = higher value. hit rate 0.35% among 310,000. AID 2648, 2010;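 active means fluorescence ratio B-score, a plate-corrected score, at least three library SD, with initial intensity B-score within 5 SD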
#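 assay system = KCNQ1-transfected CHO-K1 cells | medium = assay buffer with matched DMSO | probe or stimulus = depolarizing K+/Tl+ stimulus, K2SO4 and Tl2SO4 each 12.5 mM in 5x stock | dosing = single dose | incubation = dye 90 min, compound 20 min, room temperature | detection = kinetic FluxOR fluorescence, 10 s baseline plus 110 s post-stimulus | evaluation = ratio B score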
# Numbers without * were called inactive; i = inactive; · = not tested or not shown. Hits are enriched below; roughly 4% of the tested compounds scored in any of these assays.
SMILES,PHOSPHO1 block,KCNK3 inh,KCNK9 block,hERG rescue,KCNQ1 inh,KCNQ1 pot
CCN(CC)S(=O)(=O)c1cccc(-c2nnc(SCCOc3ccccc3)o2)c1,0.7,i,i,-6.7,i,i
COc1ccc(C(=O)NC(=S)N2CCC(C)CC2)cc1Br,28.7,i,i,15.2*,i,27*
CCOC(=O)Cn1c(-c2ccccc2)nc2ccccc2c1=O,6.0,i,i,-12.0,i,i
Cc1ccc(NC(=O)/C(=C/c2cccc([N+](=O)[O-])c2)NC(=O)C2CCCCC2)cc1,31.0,i,i,-7.9,i,i
COc1ccccc1OCCCCn1ncc2ccc(OC)c(OC)c2c1=O,19.9,i,i,-4.3,i,i
O=C1CCC(=O)c2ccc3c4c(ccc1c24)CC3,·,i,·,·,·,·
CCCCNC(=O)c1onc(CSc2ccc(OC)cc2)c1C(=O)O,97.7*,i,i,-8.0,i,i
Cc1ccc(NS(=O)(=O)c2ccc3c(c2)NC(=O)CCS3)c(Br)c1,64.9*,i,i,-6.0,i,i
COc1ccccc1CC(NC(C)=O)C(=O)NC1CCN(C(=O)c2cccc(Cl)c2)CC1 (centres undefined),39.0,i,i,-6.8,i,i
Cc1ccc(OCC(=O)NC(=S)Nc2ccc(Br)cn2)cc1,24.0,i,i,11.8*,i,9*
CC1COCC(C)N1C1=C(Cl)C(=O)c2ccccc2C1=O (centres undefined),·,-10*,·,·,·,·
COCC(C)n1c(C)cc(C(=O)CSc2nnc(Nc3ccccc3F)s2)c1C (centres undefined),80.1*,i,i,-13.1,i,i
CCN1CCN(C(=S)c2ccc(Cl)c(Cl)c2)CC1,95.0*,i,i,-11.2,i,i
O=C(CSc1nnc(-c2cnccn2)n1Cc1ccco1)c1ccc2ccccc2c1,85.5*,i,i,-10.4,i,i
O=C(Nc1ccncc1)c1ccc(Cl)c(S(=O)(=O)N2CCCCC2)c1,·,i,i,-15.1,i,i
Cc1ccccc1NC(=O)c1cc2c(C)nc3ccccc3c2o1,19.2,i,i,-12.9,i,i
CCOc1ccc2[nH]c(=O)c(CN(Cc3nnnn3Cc3ccco3)C3CCCCC3)cc2c1,-36.8,-9.95*,i,-14.3,i,i
O=C(COc1ccccc1)N(Cc1cc2ccccc2[nH]c1=O)CC1CCCO1 (centres undefined),18.2,i,i,-8.6,i,i
COc1cc(/C=N/NC(=O)Cn2nc([N+](=O)[O-])cc2C)cc(Br)c1OCc1ccccc1,16.2,-9.87*,i,-7.5,i,i
Cc1cccc(CNc2ccc(S(=O)(=O)N3CCCCC3)cc2)c1,·,-9.88*,·,·,·,·
O=C(Nc1cccc(C(F)(F)F)c1)C(SCCO)c1ccccc1 (centres undefined),6.0,i,-7.45*,-11.3,i,i
COc1ccc(C2NC(=S)N3C(c4ccc(OC)cc4)NC(=S)N23)cc1 (centres undefined),97.5*,i,i,-7.8,i,i
CN(C)S(=O)(=O)N1CCc2ccc(NC(=O)C3CCCO3)cc2C1 (centres undefined),·,i,i,-7.3,i,i
Nn1c(=O)c2ccccc2n2c(SCc3ccc(C(F)(F)F)cc3)nnc12,90.4*,i,i,-0.9,i,i
CC(C)Cc1nc(N2CCC(C(N)=O)CC2)c2nnn(Cc3ccccc3)c2n1,1.6,i,i,-11.6,i,i
SMILES,PHOSPHO1 block,KCNK3 inh,KCNK9 block,hERG rescue,KCNQ1 inh,KCNQ1 pot
CCOC(=O)C(=CNc1cc(C)ccn1)C(=O)OCC,1.6,i,i,5.1*,i,i
Cc1cccc(N2C(=O)C(Cc3ccccc3)NC2=S)c1 (centres undefined),-2.4,i,i,-6.3,i,i
COc1ccc(CC(=S)N2CCOCC2)cc1,72.8*,i,i,-12.5,i,i
CCCN1C(=O)/C(=C\C=C2/Sc3ccccc3N2CC)SC1=S,12.5,·,i,-11.3,i,i
CCn1c2ccccc2c2cc(NC(=O)c3coc(=O)c(Br)c3)ccc21,-5.5,·,-8.81*,-18.6,i,i
Cc1nc(SCC(=O)c2cccs2)c2oc3ccccc3c2n1,37.3,i,i,-15.9,10*,i
C=CCOc1cc(OC)c(OC)c(OC)c1,21.9,i,i,-15.1,i,i
O=C(NNC(=O)c1ccccc1O)c1ccc(-c2ccc([N+](=O)[O-])cc2)o1,·,i,i,-22.2,i,i
O=C(NC(=S)NNC(=O)[C@H]1C[C@@H]1c1ccccc1)c1cccc(F)c1,21.0,i,i,9.4*,i,i
COc1ccc(CCNc2ncnc3c2oc2ccccc23)cc1OC,2.3,i,i,-24.3,i,i
CC(=O)c1cn(CC(=O)Nc2ccccc2)c2ccccc12,2.1,i,i,-7.6,i,i
O=C1NC2(CCCCCC2)C(=O)N1Cc1cccc(Cl)c1,52.2,i,i,-9.3,i,i
Cc1ccc(C(=O)CSc2n[nH]c(-c3ccco3)n2)cc1C,-31.3,i,i,-14.0,i,i
CC(=O)Nc1ccc(S(=O)(=O)NNC(=O)COc2cccc3ccccc23)cc1,-9.0,i,i,-6.5,i,i
CC1CCN(C(=O)c2ccc(COc3ccccc3Cl)o2)CC1,-6.4,i,i,-11.1,i,i
Cc1cccc(NC(=S)NNc2cccc(Cl)c2)c1,14.5,i,i,-13.6,i,i
O=C(c1cnc(Cl)c(Cl)c1)N1CCN(S(=O)(=O)c2ccc3ccccc3c2)CC1,·,i,·,·,·,·
CCC1CCCCN1C(=S)NC(=O)c1cccc([N+](=O)[O-])c1 (centres undefined),7.7,i,i,19.6*,i,28*
CC(=O)Nc1ccc(C2=NNC(=Nc3ccc(S(=O)(=O)N4CCOCC4)cc3)SC2)cc1,65.4*,i,i,-14.8,i,i
CCc1ccc(C2CC(=O)N3CN(c4ccccc4)CSC3=C2C#N)cc1 (centres undefined),85.7*,i,i,-1.8,i,i
CCOC(=O)/C(C)=N/NC(=O)c1cccc([N+](=O)[O-])c1,0.6,i,i,11.7*,i,i
COc1ccc(N(CC(=O)N2CCN(c3ccccc3F)CC2)S(=O)(=O)c2c(C)n[nH]c2C)cc1,-7.3,i,i,-5.3,i,i
